Here are results for 15 compounds from ChEMBL document CHEMBL3785056, “New imidazoquinoxaline derivatives: Synthesis, biological evaluation on melanoma, effect on tubulin polymerization and structure-activity relationships” (Bioorg Med Chem, 2016).

One test addresses Tubulin (Sus scrofa) (UniProt P02554+P02550). The test can be described thus: Inhibition of pig brain tubulin polymerization at 5 uM by spectrophotometric analysis. In short, it runs like this: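 Compound 5 µM final, DMSO as negative control. Polymerization at 37 °C followed by turbidity at 350 nm, with ice added after 45 min to check depolymerization. Given as % inhibition from three independent experiments.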

The subject of test [1] is A-375. The test can be described thus: Antiproliferative activity against human A375 cells assessed as cell growth inhibition after 96 hrs by MTT assay. The test is classed as functional, cell-based. The note with it: A-375, 96 h. In short, it runs like this:
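A375 cells in RPMI-1640 with 10% heat-inactivated FBS, 37 °C, 5% CO2, seeded 5000 cells/well and attached overnight. Exposed 96 h to […] in 1% DMSO/medium. MTT read at 570 nm after isopropanol/HCl solubilization. Survival given as % of vehicle control. IC50 taken from sigmoidal dose-response curves, at least three experiments in triplicate.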

Test [2] has as its system A-375. The test can be described thus: Cell cycle arrest in human A375 cells assessed as effect on number of cells at S phase after 24 hrs by propidium iodide staining based flow cytometric analysis. The test is classed as functional. In short, it runs like this: (§1)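 A375 cells treated 24 h, washed in PBS and pelleted at 400g, 4 °C. Pellet lysed in ice-cold hypotonic solution (PI 25 µg/ml, 0.1% trisodium citrate, RNase A, 0.1% Triton X-100) and held overnight on ice. DNA content read by flow cytometry, giving G0/G1, S and G2/M percentages.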

In test [3] the test system is A-375. The test can be described thus: Cell cycle arrest in human A375 cells assessed as accumulation of cells at G2/M phase after 24 hrs by propidium iodide staining based flow cytometric analysis. The test is classed as functional. In short, it runs like this:
as §1

The subject of test [4] is A-375. The test can be described thus: Cell cycle arrest in human A375 cells assessed as effect on number of cells at G0/G1 phase after 24 hrs by propidium iodide staining based flow cytometric analysis. In kind it is functional. In short, it runs like this: as §1

Molecules are shown by their SMILES. The source made the active and inactive calls. The rule behind the calls is not given here.

Tubulin (Sus scrofa), sequence (P02550 whole entry, looked up): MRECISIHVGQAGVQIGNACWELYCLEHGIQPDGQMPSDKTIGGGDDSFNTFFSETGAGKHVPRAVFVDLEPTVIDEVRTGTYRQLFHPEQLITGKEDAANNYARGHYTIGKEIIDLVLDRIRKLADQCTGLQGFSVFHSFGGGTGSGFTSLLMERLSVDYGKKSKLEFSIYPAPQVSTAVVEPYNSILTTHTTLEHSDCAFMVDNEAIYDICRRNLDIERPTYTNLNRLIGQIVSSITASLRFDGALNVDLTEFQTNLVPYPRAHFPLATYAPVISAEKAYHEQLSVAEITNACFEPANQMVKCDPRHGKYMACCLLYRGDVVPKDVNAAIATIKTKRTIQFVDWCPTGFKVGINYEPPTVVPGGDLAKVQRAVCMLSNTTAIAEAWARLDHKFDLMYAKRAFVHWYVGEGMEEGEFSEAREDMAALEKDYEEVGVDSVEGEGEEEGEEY
Tubulin (Sus scrofa), sequence (P02554 whole entry, looked up): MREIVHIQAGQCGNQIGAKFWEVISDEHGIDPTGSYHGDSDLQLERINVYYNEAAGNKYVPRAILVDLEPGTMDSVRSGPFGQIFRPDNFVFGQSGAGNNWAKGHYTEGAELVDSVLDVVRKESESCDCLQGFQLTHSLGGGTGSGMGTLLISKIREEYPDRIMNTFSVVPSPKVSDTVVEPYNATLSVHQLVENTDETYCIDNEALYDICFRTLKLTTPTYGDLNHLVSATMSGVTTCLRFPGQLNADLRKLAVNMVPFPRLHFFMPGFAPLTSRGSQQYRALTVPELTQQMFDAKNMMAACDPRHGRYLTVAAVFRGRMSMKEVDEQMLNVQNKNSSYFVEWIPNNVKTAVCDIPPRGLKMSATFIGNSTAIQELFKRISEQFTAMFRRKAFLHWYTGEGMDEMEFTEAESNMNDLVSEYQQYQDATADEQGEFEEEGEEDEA

In turn, `CNc1nc2ccccc2n2c(-c3cc(OC)ccc3OC)cnc12` had an inhibition against Tubulin (Sus scrofa) of 3%. In the test with A-375 [1], the IC50 came to 1.2 µM.
On to `CNc1nc2ccccc2n2c(-c3c(OC)cc(OC)cc3OC)cnc12`, for which the inhibition result at Tubulin (Sus scrofa) is “inactive”. The IC50 in the test with A-375 [1] was determined as 2.3 µM.
Consider `COc1cc2c(c(OC)c1OC)-c1ccc(OC)c(=O)cc1[C@@H](NC(C)=O)CC2` [COLCHICINE], for which the IC50 with A-375 [1] worked out at 0.01 µM.
As to `CNc1nc2ccccc2n2c(-c3ccc(OC)c(OC)c3)cnc12`, the inhibition against Tubulin (Sus scrofa) was 63%. In addition, the half-maximal inhibitory concentration (IC50) in the test on A-375 [1] was 0.3 µM.
For the compound `CNc1nc2ccccc2n2c(-c3cccc(OC)c3)cnc12`, the inhibition at Tubulin (Sus scrofa) stood at 84%. Besides, the Activity entry in the test on A-375 [2], in the test on A-375 [3] and with A-375 [4] was “Dose-dependent effect” in each case.
The compound `CNc1nc2ccccc2n2c(-c3cccc(OC)c3O)cnc12` came in with an inhibition on Tubulin (Sus scrofa) of 90%. For the same compound, the IC50 with A-375 [1] is 0.077 µM.
In the case of `CNc1nc2ccccc2n2c(-c3cccc(OC)c3OC)cnc12`, the inhibition entry at Tubulin (Sus scrofa) is “inactive”. The IC50 in the test on A-375 [1] was found to be 5.9 µM.
For the compound `CNc1nc2ccccc2n2c(-c3cccc(O)c3)cnc12`, the inhibition result at Tubulin (Sus scrofa) is “inactive”. Further, in the test on A-375 [1], the IC50 amounted to 1.25 µM.
As for `CNc1nc2ccccc2n2c(-c3cc(OC)c(OC)c(OC)c3)cnc12`, the inhibition result on Tubulin (Sus scrofa) is “inactive”. For the same compound, in the test on A-375 [1], the IC50 is 1.8 µM.
As for `CNc1nc2ccccc2n2c(-c3ccc(OC)c(OC)c3OC)cnc12`, the inhibition result at Tubulin (Sus scrofa) is “inactive”. For the same compound, in the test on A-375 [1], the IC50 worked out at 1.5 µM.
Take `CNc1nc2ccccc2n2c(-c3cc(OC)cc(OC)c3)cnc12`: the inhibition at Tubulin (Sus scrofa) came to 98.5%. In addition, the Activity result in the test with A-375 [2], in the test on A-375 [3] and in the test on A-375 [4] was “Dose-dependent effect” each time. Moreover, the 50% inhibitory concentration (IC50) with A-375 [1] came to 0.22 µM.
Take `CNc1nc2ccccc2n2c(-c3ccccc3OC)cnc12`: the inhibition result at Tubulin (Sus scrofa) was “inactive”.
For the compound `COc1cccc(-c2cnc3c(N)nc4ccccc4n23)c1`, the inhibition on Tubulin (Sus scrofa) came to 41%. Moreover, the IC50 in the test with A-375 [1] was 0.2 µM.
On Tubulin (Sus scrofa), `CNc1nc2ccccc2n2c(-c3ccc(OC)cc3)cnc12` registered an inhibition of 99%. Moreover, the Activity result in the test with A-375 [2], in the test on A-375 [3] and in the test on A-375 [4] was “Dose-dependent effect” in each case.
Consider `Nc1nc2ccccc2n2c(-c3cccc(O)c3)cnc12`, for which the inhibition against Tubulin (Sus scrofa) is 11.3%. Moreover, the IC50 in the test with A-375 [1] was 2.4 µM.
